{"source": "ChEMBL document CHEMBL4673340", "about": "(J Med Chem, 2020)", "key": {"[1]": {"assay": "Tmax in Sprague-Dawley rat at 5 mg/kg, po by LC-MS/MS analysis", "conditions": "in vivo"}, "SK-BR-3": {"tested_on": "SK-BR-3", "assay": "Antiproliferation activity against human SK-BR-3 cells incubated for 7 days by CellTiter-Glo luminescent cell viability assay", "assay_type": "functional, cell-based", "conditions": "SK-BR-3, 168 h", "summary_of_the_method": "(§1)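 Seeding density is set per line for log growth over 7 days. Cells attach 16 h, then are treated in duplicate with a 10-point dilution series for 7 days. CellTiter-Glo luminescence (ATP) is read, and viability is expressed relative to mock-treated control. EC50 is the mean of three independent experiments run in triplicate.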"}, "[2]": {"assay": "AUC (0 to infinity) in ICR mouse at 10 mg/kg, po by LC-MS/MS analysis", "assay_type": "ADME, organism-based", "parameters": "time infinity, route oral, dose 10 mg/kg", "conditions": "in vivo", "summary_of_the_method": "(§2)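 Male/female unspecified ICR mice, n=3 per route. Intravenous 1 mg/kg in 5% DMA in water; oral 10 mg/kg in 0.5% MC. Plasma is processed by protein precipitation and analysed by LC–MS/MS using an acetonitrile/0.1% formic acid gradient. Values are means of the three animals.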"}, "Cytochrome P450 3A4": {"biological_target": "Cytochrome P450 3A4 (Homo sapiens, UniProt P08684)", "sequence (P08684 whole entry)": "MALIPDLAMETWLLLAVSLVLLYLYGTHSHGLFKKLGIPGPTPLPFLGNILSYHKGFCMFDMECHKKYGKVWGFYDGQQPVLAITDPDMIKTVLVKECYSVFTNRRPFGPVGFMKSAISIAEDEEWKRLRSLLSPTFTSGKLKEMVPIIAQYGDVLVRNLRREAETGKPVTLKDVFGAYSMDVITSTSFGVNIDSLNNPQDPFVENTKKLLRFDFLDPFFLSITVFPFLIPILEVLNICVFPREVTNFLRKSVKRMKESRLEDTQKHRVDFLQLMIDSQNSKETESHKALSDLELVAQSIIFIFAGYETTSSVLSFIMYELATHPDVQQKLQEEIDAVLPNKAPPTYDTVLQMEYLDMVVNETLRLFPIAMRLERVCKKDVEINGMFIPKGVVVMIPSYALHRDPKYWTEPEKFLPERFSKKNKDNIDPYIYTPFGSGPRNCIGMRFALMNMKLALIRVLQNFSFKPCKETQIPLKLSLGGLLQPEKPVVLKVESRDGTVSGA", "assay": "Inhibition of CYP3A4 (unknown origin)", "assay_type": "ADME"}, "[3]": {"assay": "Half life in Sprague-Dawley rat at 2 mg/kg, iv by LC-MS/MS analysis", "assay_type": "ADME, organism-based", "conditions": "in vivo", "summary_of_the_method": "(§3)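 Sprague-Dawley rats (n=3) get 2 mg/kg iv formulated in 38% DMA in water. Plasma is protein-precipitated and quantified by LC–MS/MS (C18, acetonitrile/0.1% formic acid gradient). Parameters are means of the three rats.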"}, "[4]": {"assay": "Toxicity in BALB/c nude mouse xenografted with human NCI-H209 cells assessed as induction of body weight loss at […], po BID for 28 days and co-treated with 50 mg/kg, po QD TMZ for 5 consecutive days at start of study and again 14 days later relative to TMZ alone", "assay_type": "organism-based", "conditions": "in vivo, dose 0.75 mg/kg, time 28 day"}, "[5]": {"assay": "Half life in Beagle dog at 1 mg/kg, iv by LC-MS/MS analysis", "assay_type": "ADME, organism-based, Canis lupus familiaris", "conditions": "in vivo", "summary_of_the_method": "(§4)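 Three Beagle dogs; iv dose 1 mg/kg in 25% DMA in water; oral dose 2 mg/kg in 0.5% CMC-Na. Plasma drug concentrations are measured by LC–MS/MS. Values are the mean of three dogs.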"}, "[6]": {"biological_target": "Solute carrier family 22 member 6 (Homo sapiens, UniProt Q4U2R8)", "sequence (Q4U2R8 whole entry)": "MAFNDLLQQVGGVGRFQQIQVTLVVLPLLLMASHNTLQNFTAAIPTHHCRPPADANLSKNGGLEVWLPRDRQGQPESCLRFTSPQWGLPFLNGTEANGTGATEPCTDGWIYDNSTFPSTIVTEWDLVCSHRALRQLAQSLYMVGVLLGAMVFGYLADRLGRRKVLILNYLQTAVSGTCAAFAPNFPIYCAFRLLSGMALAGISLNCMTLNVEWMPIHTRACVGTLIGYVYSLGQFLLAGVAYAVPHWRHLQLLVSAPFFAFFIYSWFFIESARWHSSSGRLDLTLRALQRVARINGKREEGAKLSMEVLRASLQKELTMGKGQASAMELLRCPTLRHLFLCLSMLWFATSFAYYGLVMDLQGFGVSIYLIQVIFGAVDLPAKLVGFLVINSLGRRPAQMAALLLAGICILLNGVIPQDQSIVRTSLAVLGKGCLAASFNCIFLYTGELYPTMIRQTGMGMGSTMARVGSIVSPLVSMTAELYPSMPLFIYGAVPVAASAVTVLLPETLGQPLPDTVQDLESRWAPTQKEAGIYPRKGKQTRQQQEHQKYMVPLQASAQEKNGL", "assay": "Inhibition of OAT1 (unknown origin)"}, "[7]": {"assay": "Drug level in C57BL/6 mouse plasma at 10 mg/kg, po after 4 hrs", "assay_type": "ADME, organism-based", "summary_of_the_method": "(§5)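 C57BL/6 mice (n=3) dosed orally at 10 mg/kg in 0.5% MC. Plasma and brain are sampled at 1, 2 and 4 h. Brain is homogenized in 3 volumes of saline, then acetonitrile protein precipitation; plasma is likewise precipitated. Both are analysed by LC–MS/MS and reported as means.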"}, "[8]": {"assay": "AUC (0 to infinity) in Beagle dog at 2 mg/kg, po by LC-MS/MS analysis", "assay_type": "ADME, organism-based, Canis lupus familiaris", "parameters": "route oral, time infinity, dose 2 mg/kg", "conditions": "in vivo", "summary_of_the_method": "as §4"}, "[9]": {"assay": "Clearance in Beagle dog at 1 mg/kg, iv by LC-MS/MS analysis", "assay_type": "ADME, organism-based, Canis lupus familiaris", "conditions": "in vivo", "summary_of_the_method": "as §4"}, "[10]": {"assay": "Cmax in ICR mouse at 10 mg/kg, po by LC-MS/MS analysis", "assay_type": "ADME, organism-based", "parameters": "route oral, dose 10 mg/kg", "conditions": "in vivo", "summary_of_the_method": "as §2"}, "[11]": {"assay": "Drug level in C57BL/6 mouse plasma at 10 mg/kg, po after 1 hrs", "assay_type": "ADME, organism-based", "summary_of_the_method": "as §5"}, "[12]": {"assay": "Clearance in ICR mouse at 1 mg/kg, iv by LC-MS/MS analysis", "assay_type": "ADME, organism-based", "conditions": "in vivo", "summary_of_the_method": "as §2"}, "[13]": {"assay": "Unbound fraction in rat plasma", "assay_type": "ADME, cell-free"}, "[14]": {"assay": "Apparent permeability from apical to basolateral side in human Caco-2 cells", "assay_type": "ADME, cell-based"}, "MDA-MB-231": {"tested_on": "MDA-MB-231", "assay": "Antiproliferation activity against human MDA-MB-231 cells incubated for 7 days by CellTiter-Glo luminescent cell viability assay", "assay_type": "functional, cell-based", "conditions": "MDA-MB-231, 168 h", "summary_of_the_method": "as §1"}, "NCI-H209 [15]": {"tested_on": "NCI-H209", "assay": "Potentiation of TMZ-induced antitumor activity against human NCI-H209 cells xenografted in BALB/c nude mouse assessed as PR rate at […], po BID for 28 days and co-treated with 50 mg/kg, po QD TMZ for 5 consecutive days at start of study and again 14 days later", "assay_type": "functional", "conditions": "time 28 day"}, "[16]": {"assay": "Toxicity in BALB/c nude mouse xenografted with human NCI-H209 cells assessed as drug tolerability at […], po BID for 28 days and co-treated with 50 mg/kg, po QD TMZ for 5 consecutive days at start of study and again 14 days later relative to TMZ alone", "assay_type": "organism-based", "conditions": "in vivo, dose 0.75 mg/kg, time 28 day"}, "Cytochrome P450 2C9": {"biological_target": "Cytochrome P450 2C9 (Homo sapiens, UniProt P11712)", "sequence (P11712 whole entry)": "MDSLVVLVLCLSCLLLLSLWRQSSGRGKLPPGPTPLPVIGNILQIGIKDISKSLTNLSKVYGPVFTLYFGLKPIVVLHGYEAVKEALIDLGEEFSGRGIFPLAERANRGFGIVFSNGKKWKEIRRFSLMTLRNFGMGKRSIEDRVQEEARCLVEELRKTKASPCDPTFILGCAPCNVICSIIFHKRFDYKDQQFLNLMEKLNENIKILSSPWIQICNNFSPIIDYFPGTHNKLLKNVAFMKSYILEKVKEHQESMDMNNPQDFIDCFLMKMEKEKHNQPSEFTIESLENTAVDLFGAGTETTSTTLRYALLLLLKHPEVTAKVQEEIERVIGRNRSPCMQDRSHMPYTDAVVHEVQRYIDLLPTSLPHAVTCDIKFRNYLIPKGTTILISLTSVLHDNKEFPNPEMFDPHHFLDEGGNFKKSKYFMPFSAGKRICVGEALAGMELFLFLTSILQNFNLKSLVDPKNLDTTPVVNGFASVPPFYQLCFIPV", "assay": "Inhibition of CYP2C9 (unknown origin)", "assay_type": "ADME"}, "NCI-H209 [17]": {"tested_on": "NCI-H209", "assay": "Potentiation of TMZ-induced antitumor activity against human NCI-H209 cells xenografted in BALB/c nude mouse assessed as tumor relapse rate at […], po BID for 28 days and co-treated with 50 mg/kg, po QD TMZ for 5 consecutive days at start of study and again 14 days later and measured after 68 days", "assay_type": "functional, organism-based", "conditions": "time 28.0 day"}, "[18]": {"assay": "Half life in Beagle dog at 2 mg/kg, po by LC-MS/MS analysis", "assay_type": "ADME, organism-based, Canis lupus familiaris", "conditions": "in vivo", "summary_of_the_method": "as §4"}, "[19]": {"assay": "Clearance in mouse liver microsomes", "assay_type": "ADME, Microsome", "conditions": "read-out: CLH"}, "[20]": {"assay": "AUC (0 to infinity) in Beagle dog at 1 mg/kg, iv by LC-MS/MS analysis", "assay_type": "ADME, organism-based, Canis lupus familiaris", "parameters": "time infinity, route intravenous, dose 1 mg/kg", "conditions": "in vivo", "summary_of_the_method": "as §4"}, "[21]": {"biological_target": "Solute carrier organic anion transporter family member 1B1 (Homo sapiens, UniProt Q9Y6L6)", "sequence (Q9Y6L6 whole entry)": "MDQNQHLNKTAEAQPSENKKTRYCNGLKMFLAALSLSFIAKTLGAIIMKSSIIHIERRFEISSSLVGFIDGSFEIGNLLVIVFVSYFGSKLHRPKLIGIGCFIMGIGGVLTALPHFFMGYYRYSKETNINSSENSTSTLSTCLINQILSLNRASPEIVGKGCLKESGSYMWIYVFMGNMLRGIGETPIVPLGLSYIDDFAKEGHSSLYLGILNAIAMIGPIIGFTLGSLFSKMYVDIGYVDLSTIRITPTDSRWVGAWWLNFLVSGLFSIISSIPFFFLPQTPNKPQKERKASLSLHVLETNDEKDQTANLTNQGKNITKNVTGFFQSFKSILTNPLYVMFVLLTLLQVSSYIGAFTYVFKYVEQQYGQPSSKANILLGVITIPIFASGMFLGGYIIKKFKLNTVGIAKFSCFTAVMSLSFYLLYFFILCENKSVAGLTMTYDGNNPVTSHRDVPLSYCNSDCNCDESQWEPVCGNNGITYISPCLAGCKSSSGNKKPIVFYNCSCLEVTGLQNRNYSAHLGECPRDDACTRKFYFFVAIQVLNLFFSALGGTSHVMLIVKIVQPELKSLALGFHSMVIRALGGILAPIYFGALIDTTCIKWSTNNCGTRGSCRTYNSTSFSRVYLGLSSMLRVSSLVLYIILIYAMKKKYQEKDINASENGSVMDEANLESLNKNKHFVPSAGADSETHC", "assay": "Inhibition of OATP1B1 (unknown origin)"}, "[22]": {"assay": "Volume of distribution at steady state in Sprague-Dawley rat at 2 mg/kg, iv by LC-MS/MS analysis", "assay_type": "ADME, organism-based", "conditions": "in vivo, read-out: Vdss", "summary_of_the_method": "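Pharmacokinetics in Sprague-Dawley rats, three per group. iv 2 mg/kg in 38% DMA in water; po 5 mg/kg. Plasma was protein-precipitated, diluted with water and analysed by LC-MS/MS using an acetonitrile/0.1% formic acid gradient. Values are means of three rats.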"}, "Cytochrome P450 1A2": {"biological_target": "Cytochrome P450 1A2 (Homo sapiens, UniProt P05177)", "sequence (P05177 whole entry)": "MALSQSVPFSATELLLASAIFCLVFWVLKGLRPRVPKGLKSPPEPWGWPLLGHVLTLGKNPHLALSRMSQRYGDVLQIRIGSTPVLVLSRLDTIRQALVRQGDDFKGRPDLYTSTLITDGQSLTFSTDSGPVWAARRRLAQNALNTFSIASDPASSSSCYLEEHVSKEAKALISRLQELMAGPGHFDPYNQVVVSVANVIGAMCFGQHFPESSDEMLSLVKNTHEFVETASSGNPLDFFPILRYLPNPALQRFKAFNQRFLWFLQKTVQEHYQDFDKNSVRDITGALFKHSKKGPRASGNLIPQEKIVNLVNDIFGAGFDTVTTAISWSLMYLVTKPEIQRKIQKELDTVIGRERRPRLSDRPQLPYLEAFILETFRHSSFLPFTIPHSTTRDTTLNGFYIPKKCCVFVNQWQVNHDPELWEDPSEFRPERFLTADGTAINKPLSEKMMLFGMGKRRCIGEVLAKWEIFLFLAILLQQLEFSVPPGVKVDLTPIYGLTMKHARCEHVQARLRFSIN", "assay": "Inhibition of CYP1A2 (unknown origin)", "assay_type": "ADME"}, "[23]": {"assay": "Cmax in Sprague-Dawley rat at 5 mg/kg, po by LC-MS/MS analysis", "conditions": "in vivo"}, "MDA-MB-436": {"tested_on": "MDA-MB-436", "assay": "Antitumor activity against human MDA-MB-436 cells xenografted in BALB/c nude mouse assessed as inhibition of tumor growth at 1.6 to […], po BID for 28 days followed by treatment was interruption and monitored for additional 2 months", "assay_type": "functional, organism-based", "conditions": "dose lower […], dose upper […], time 28.0 day"}, "Cytochrome P450 2C8": {"biological_target": "Cytochrome P450 2C8 (Homo sapiens, UniProt P10632)", "sequence (P10632 whole entry)": "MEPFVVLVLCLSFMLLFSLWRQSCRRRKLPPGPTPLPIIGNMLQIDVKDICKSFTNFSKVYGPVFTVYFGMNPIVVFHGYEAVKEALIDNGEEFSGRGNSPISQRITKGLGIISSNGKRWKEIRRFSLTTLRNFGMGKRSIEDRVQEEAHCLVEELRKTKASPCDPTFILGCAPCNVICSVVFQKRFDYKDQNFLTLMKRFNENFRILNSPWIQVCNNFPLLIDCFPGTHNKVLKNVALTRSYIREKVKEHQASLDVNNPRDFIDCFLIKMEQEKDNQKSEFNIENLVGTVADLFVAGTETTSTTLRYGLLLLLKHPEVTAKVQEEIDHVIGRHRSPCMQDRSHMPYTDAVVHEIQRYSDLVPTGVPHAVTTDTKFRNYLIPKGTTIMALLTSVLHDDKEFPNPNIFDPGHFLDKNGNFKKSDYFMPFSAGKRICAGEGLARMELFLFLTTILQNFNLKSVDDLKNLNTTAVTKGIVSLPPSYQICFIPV", "assay": "Inhibition of CYP2C8 (unknown origin)", "assay_type": "ADME"}, "[24]": {"assay": "Drug level in C57BL/6 mouse brain at 10 mg/kg, po after 2 hrs", "assay_type": "ADME, organism-based", "conditions": "read-out: Drug uptake", "summary_of_the_method": "as §5"}, "[25]": {"assay": "Clearance in Sprague-Dawley rat at 2 mg/kg, iv by LC-MS/MS analysis", "assay_type": "ADME, organism-based", "conditions": "in vivo", "summary_of_the_method": "as §3"}, "Cytochrome P450 2D6": {"biological_target": "Cytochrome P450 2D6 (Homo sapiens, UniProt P10635)", "sequence (P10635 whole entry)": "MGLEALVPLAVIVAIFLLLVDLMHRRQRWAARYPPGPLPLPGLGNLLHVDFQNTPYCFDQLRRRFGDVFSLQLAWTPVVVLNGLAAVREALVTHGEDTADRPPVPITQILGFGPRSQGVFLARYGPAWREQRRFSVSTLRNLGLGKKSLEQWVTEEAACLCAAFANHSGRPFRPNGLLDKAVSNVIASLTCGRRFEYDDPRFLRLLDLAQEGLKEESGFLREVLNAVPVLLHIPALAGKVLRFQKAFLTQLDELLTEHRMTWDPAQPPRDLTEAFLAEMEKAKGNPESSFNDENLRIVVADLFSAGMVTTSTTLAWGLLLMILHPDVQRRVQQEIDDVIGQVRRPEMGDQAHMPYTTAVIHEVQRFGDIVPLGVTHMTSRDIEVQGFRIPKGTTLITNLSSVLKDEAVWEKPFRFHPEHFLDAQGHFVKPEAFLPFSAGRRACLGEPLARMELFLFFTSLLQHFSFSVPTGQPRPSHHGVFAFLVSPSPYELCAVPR", "assay": "Inhibition of CYP2D6 (unknown origin)", "assay_type": "ADME"}, "[26]": {"assay": "Unbound fraction in mouse plasma", "assay_type": "ADME, cell-free"}}, "note": "Activity calls are given as the source filed them. The rule behind the calls is not given here."}
{"compound": "C[C@]12CCCN1CC1=NNC(=O)c3cc(F)cc4[nH]c2c1c34", "note": "[PAMIPARIB]", "values": [{"measurement": "Tmax", "setting": "[1]", "value": 1, "unit": "h"}, {"measurement": "EC50", "setting": "SK-BR-3", "value": "> 10", "unit": "µM"}, {"measurement": "AUC", "setting": "[2]", "value": 5521, "unit": "ng·h/mL"}, {"measurement": "IC50", "setting": "Cytochrome P450 3A4", "value": "> 10", "unit": "µM"}, {"measurement": "half-life", "setting": "[3]", "value": 5.3, "unit": "h"}, {"measurement": "Activity", "setting": "[4]", "value": "Non-Toxic"}, {"measurement": "half-life", "setting": "[5]", "value": 2.07, "unit": "h"}, {"measurement": "IC50", "setting": "[6]", "value": 47.8, "unit": "µM"}, {"measurement": "concentration at 4 h", "setting": "[7]", "value": 707, "unit": "ng/mL"}, {"measurement": "AUC(0-inf)", "setting": "[8]", "value": 1600, "unit": "ng·h/mL"}, {"measurement": "CL", "setting": "[9]", "value": 15.2, "unit": "mL/min/kg"}, {"measurement": "Cmax", "setting": "[10]", "value": 2710, "unit": "ng/mL"}, {"measurement": "concentration at 1 h", "setting": "[11]", "value": 3530, "unit": "ng/mL"}, {"measurement": "CL", "setting": "[12]", "value": 29.9, "unit": "mL/min/kg"}, {"measurement": "fraction unbound", "setting": "[13]", "value": 0.151}, {"measurement": "Papp A→B", "setting": "[14]", "value": 30.3, "unit": "×10⁻⁶ cm/s"}, {"measurement": "EC50", "setting": "MDA-MB-231", "value": "> 10", "unit": "µM"}, {"measurement": "Activity", "setting": "NCI-H209 [15]", "value": 50, "unit": "%"}, {"measurement": "Activity", "setting": "[16]", "value": "Non-Toxic"}, {"measurement": "IC50", "setting": "Cytochrome P450 2C9", "value": "> 10", "unit": "µM"}, {"measurement": "Activity", "setting": "NCI-H209 [17]", "value": "Active"}, {"measurement": "half-life", "setting": "[18]", "value": 3.62, "unit": "h"}, {"measurement": "CLint scaled", "setting": "[19]", "value": 12.9, "unit": "mL/min/kg"}, {"measurement": "AUC(0-inf)", "setting": "[20]", "value": 1080, "unit": "ng·h/mL"}, {"measurement": "IC50", "setting": "[21]", "value": 19.4, "unit": "µM"}, {"measurement": "Vd", "setting": "[22]", "value": 6.92, "unit": "L/kg"}, {"measurement": "IC50", "setting": "Cytochrome P450 1A2", "value": "> 10", "unit": "µM"}, {"measurement": "Cmax", "setting": "[23]", "value": 861, "unit": "ng/mL"}, {"measurement": "TGI", "setting": "MDA-MB-436", "value": "Dose-dependent effect"}, {"measurement": "IC50", "setting": "Cytochrome P450 2C8", "value": "> 10", "unit": "µM"}, {"measurement": "concentration at 2 h", "setting": "[24]", "value": 252, "unit": "ng/g"}, {"measurement": "clearance", "setting": "[25]", "value": 22.7, "unit": "mL/min/kg"}, {"measurement": "IC50", "setting": "Cytochrome P450 2D6", "value": "> 10", "unit": "µM"}, {"measurement": "fraction unbound", "setting": "[26]", "value": 0.15}]}
